Source: ChEMBL document CHEMBL3739264, “Synthesis and bio-evaluation of novel quinolino-stilbene derivatives as potential anticancer agents” (Bioorg Med Chem, 2015)
The source made the active and inactive calls. The rule behind the calls is not given here.

Experiments:
MCF7 = assay: Antiproliferative activity against human MCF7 cells after 72 hrs by SRB assay; format: functional, cell-based; conditions: MCF7, 72 h
Procedure, shortened: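 Cells seeded at 4,000-5,000/well for 16 h, then exposed 72 h to serial dilutions of compound in DMSO; sham DMSO as 100% and TCA-treated wells as 0%. IC50 from sigmoidal dose-response curves; two biological replicates, four technical each.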

MDA-MB-231 = assay: Antiproliferative activity against human MDA-MB-231 cells after 72 hrs by SRB assay; format: functional, cell-based; conditions: MDA-MB-231, 72 h
Procedure, shortened: (§1)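 Cells seeded at 4,000-5,000/well for 16 h, then exposed 72 h to serial dilutions of compound in DMSO; sham DMSO as 100% and TCA-treated wells as 0%. Fixed in 10% TCA at 4°C for 1 h, stained with 0.4% SRB for 30 min, dye solubilised in 10 mmol Tris pH 10.5, read at 540 nm. IC50 from sigmoidal dose-response curves; two biological replicates, four technical each.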

[1] = Antiproliferative activity against human 184B5 cells after 72 hrs by SRB assay; format: cell-based; conditions: 184B5, 72 h; procedure, shortened: as §1
MDA-MB-468 [2] = assay: Antiproliferative activity against human MDA-MB-468 cells after 72 hrs by SRB assay; format: functional, cell-based; conditions: MDA-MB-468, 72 h; procedure, shortened: as §1
HeLa = assay: Antiproliferative activity against human HeLa cells after 72 hrs by SRB assay; format: functional, cell-based; procedure, shortened: as §1
Tubulin (Homo sapiens) = Tubulin (Homo sapiens) (UniProt P68371+Q9H4B7+P0DPH7+P68366+Q13509+Q71U36+P04350+Q3ZCM7+P07437+P68363+Q9BQE3+Q6PEY2+Q13885+Q9BVA1+Q9BUF5); conditions: 5 uM
MDA-MB-468 [3] = assay: Cell cycle arrest in human MDA-MB-468 cells assessed as accumulation at S phase at 1 uM after 48 hrs by flow cytometry analysis relative to control; format: functional
Procedure, shortened: (§2)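 Cells seeded overnight at about 1 × 10^6 per plate, treated next morning, and harvested at set times. Fixed in 75% ethanol at -20°C for 12-24 h, then stained 1 h in PBS with 0.3% NP-40, 100 µg/ml RNase A and 100 µg/ml propidium iodide. Phase distribution read from DNA content by flow cytometry against sham-treated cells.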

MDA-MB-468 [4] = assay: Cell cycle arrest in human MDA-MB-468 cells assessed as accumulation at G2/M phase at 1 uM after 24 hrs by flow cytometry analysis relative to control; format: functional; procedure, shortened: as §2
MDA-MB-468 [5] = assay: Cell cycle arrest in human MDA-MB-468 cells assessed as accumulation at G0-G1 phase at 1 uM after 48 hrs by flow cytometry analysis relative to control; format: functional; procedure, shortened: as §2
MDA-MB-468 [6] = assay: Cell cycle arrest in human MDA-MB-468 cells assessed as accumulation at sub-G1 phase at 1 uM after 72 hrs by flow cytometry analysis relative to control; format: functional; procedure, shortened: as §2
MDA-MB-468 [7] = assay: Cell cycle arrest in human MDA-MB-468 cells assessed as accumulation at G0-G1 phase at 1 uM after 24 hrs by flow cytometry analysis relative to control; format: functional; procedure, shortened: as §2
MDA-MB-468 [8] = assay: Cell cycle arrest in human MDA-MB-468 cells assessed as accumulation at G2/M phase at 1 uM after 48 hrs by flow cytometry analysis relative to control; format: functional; procedure, shortened: as §2
MDA-MB-468 [9] = assay: Induction of DNA damage in human MDA-MB-468 cells at 1 uM after 24 hrs by immunostaining; format: functional, cell-based
Procedure, shortened: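 γH2A.X (phospho-Ser139) immunostaining, with HeLa at 6 µM for 24 or 48 h and MDA-MB468 at 1 µM. Cells on coverslips fixed and permeabilized in ice-cold methanol at -20°C. Blocked in 1% FBS, primary antibody 1:200 overnight at 4°C, then fluorophore-conjugated secondary 1 h. DNA counterstained with DRAQ5.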

MDA-MB-468 [10] = assay: Cell cycle arrest in human MDA-MB-468 cells assessed as accumulation at S phase at 1 uM after 24 hrs by flow cytometry analysis relative to control; format: functional; procedure, shortened: as §2
MDA-MB-468 [11] = assay: Cell cycle arrest in human MDA-MB-468 cells assessed as accumulation at G2/M phase at 1 uM after 12 hrs by flow cytometry analysis relative to control; format: functional; procedure, shortened: as §2
MDA-MB-468 [12] = assay: Cell cycle arrest in human MDA-MB-468 cells assessed as accumulation at sub-G1 phase at 1 uM after 24 hrs by flow cytometry analysis relative to control; format: functional; procedure, shortened: as §2
MDA-MB-468 [13] = assay: Cell cycle arrest in human MDA-MB-468 cells assessed as accumulation at G2/M phase at 1 uM after 72 hrs by flow cytometry analysis relative to control; format: functional; procedure, shortened: as §2
MDA-MB-468 [14] = assay: Cell cycle arrest in human MDA-MB-468 cells assessed as accumulation at G0-G1 phase at 1 uM after 12 hrs by flow cytometry analysis relative to control; format: functional; procedure, shortened: as §2
MDA-MB-468 [15] = assay: Cell cycle arrest in human MDA-MB-468 cells assessed as accumulation at S phase at 1 uM after 72 hrs by flow cytometry analysis relative to control; format: functional; procedure, shortened: as §2
MDA-MB-468 [16] = assay: Cell cycle arrest in human MDA-MB-468 cells assessed as accumulation at sub-G1 phase at 1 uM after 12 hrs by flow cytometry analysis relative to control; format: functional; procedure, shortened: as §2
MDA-MB-468 [17] = assay: Cell cycle arrest in human MDA-MB-468 cells assessed as accumulation at G0-G1 phase at 1 uM after 72 hrs by flow cytometry analysis relative to control; format: functional; procedure, shortened: as §2
MDA-MB-468 [18] = assay: Cell cycle arrest in human MDA-MB-468 cells assessed as accumulation at sub-G1 phase at 1 uM after 48 hrs by flow cytometry analysis relative to control; format: functional; procedure, shortened: as §2
MDA-MB-468 [19] = assay: Cell cycle arrest in human MDA-MB-468 cells assessed as accumulation at S phase at 1 uM after 12 hrs by flow cytometry analysis relative to control; format: functional; procedure, shortened: as §2

SMILES	IC50 (MCF7) [µM]	IC50 (MDA-MB-231) [µM]	IC50 [1] [µM]	IC50 (MDA-MB-468 [2]) [µM]	IC50 (HeLa) [µM]	also measured
COc1ccc2nc(Cl)c(/C=C\c3ccc(C(F)(F)F)cc3)cc2c1	12.4	22.8	40	22.7	16.2	–
Fc1ccc(/C=C\c2cc3ccc(Cl)cc3nc2Cl)cc1	16.9	42.6	26.9	10.9	38.6	–
CC[C@@]1(O)C(=O)OCc2c1cc1n(c2=O)Cc2cc3ccccc3nc2-1 [CAMPTOTHECIN]	–	0.00577	0.00496	0.0148	0.00613	–
FC(F)(F)c1cc(/C=C\c2cc3ccccc3nc2Cl)cc(C(F)(F)F)c1	7.46	10.1	13.7	10.5	6.78	–
CC(=O)O[C@H]1C(=O)[C@@]2(C)[C@H]([C@H](OC(=O)c3ccccc3)[C@]3(O)C[C@H](OC(=O)[C@H](O)[C@@H](NC(=O)c4ccccc4)c4ccccc4)C(C)=C1C3(C)C)[C@]1(OC(C)=O)CO[C@@H]1C[C@@H]2O [PACLITAXEL]	–	0.00256	0.00232	0.00387	0.00229	–
FC(F)(F)c1cc(/C=C\c2cc3ccc(Cl)cc3nc2Cl)cc(C(F)(F)F)c1	41.7	> 50	43	> 50	41.4	–
FC(F)(F)c1cccc(/C=C/c2cc3ccccc3nc2Cl)c1	24.4	45	24.7	24	20.3	–
COc1ccc2nc(Cl)c(/C=C\c3ccc(F)cc3)cc2c1	8.97	11.4	19.2	15.2	9.67	–
Fc1ccc(/C=C\c2cc3ccccc3nc2Cl)cc1	20.3	24	35.7	5.29	24.9	–
COc1ccc2nc(Cl)c(/C=C\c3ccccc3C(F)(F)F)cc2c1	4.47	2.77	5.31	4.98	2.6	–
COC(=O)Nc1nc2cc(C(=O)c3cccs3)ccc2[nH]1	–	–	–	–	–	inhibition (Tubulin (Homo sapiens)): Active
COc1ccc2nc(Cl)c(/C=C\c3cc(C(F)(F)F)cc(C(F)(F)F)c3)cc2c1	4.7	4.47	7.97	5.79	4.14	–
Fc1ccc(/C=C/c2cc3ccccc3nc2Cl)cc1	15.1	> 50	38.5	0.12	> 50	Activity (MDA-MB-468 [3]): 22%; Activity (MDA-MB-468 [4]): 20.2%; Activity (MDA-MB-468 [5]): 21.8%; Activity (MDA-MB-468 [6]): 65%; Activity (MDA-MB-468 [7]): 23.1%; Activity (MDA-MB-468 [8]): 15%; Activity (MDA-MB-468 [9]): Active; Activity (MDA-MB-468 [10]): 41.7%; Activity (MDA-MB-468 [11]): 21.9%; Activity (MDA-MB-468 [12]): 13.7%; Activity (MDA-MB-468 [13]): 6.7%; Activity (MDA-MB-468 [14]): 37%; Activity (MDA-MB-468 [15]): 11.4%; Activity (MDA-MB-468 [16]): 5%; Activity (MDA-MB-468 [17]): 16.1%; Activity (MDA-MB-468 [18]): 40.6%; Activity (MDA-MB-468 [19]): 34.5%
FC(F)(F)c1cccc(/C=C\c2cc3cc4c(cc3nc2Cl)OCO4)c1	18.9	26	17	> 50	20.1	–
COc1ccc2nc(Cl)c(/C=C\c3cccc(C(F)(F)F)c3)cc2c1	2.78	3.28	5.58	3.91	3.03	–
FC(F)(F)c1cc(/C=C\c2cc3cc4c(cc3nc2Cl)OCO4)cc(C(F)(F)F)c1	> 50	> 50	> 50	> 50	> 50	–
COc1ccc2nc(Cl)c(/C=C\c3ccc(C(F)(F)F)cc3C(F)(F)F)cc2c1	> 50	> 50	> 50	> 50	> 50	–
CCN(CC)CCCC(C)Nc1ccnc2cc(Cl)ccc12 (stereo not drawn) [CHLOROQUINE]	–	36.5	63.1	19.9	30	–
FC(F)(F)c1ccc(/C=C\c2cc3ccccc3nc2Cl)c(C(F)(F)F)c1	10.5	41.8	–	–	35.9	–
COc1ccc2nc(Cl)c(/C=C/c3ccc(C(F)(F)F)cc3)cc2c1	47	48.8	33.5	> 50	> 50	–
COc1ccc2nc(Cl)c(/C=C/c3ccc(F)cc3)cc2c1	14.1	11	9.74	14.8	> 50	–
FC(F)(F)c1ccc(/C=C\c2cc3ccccc3nc2Cl)cc1	4.26	5.36	7.94	7.38	4.22	–
FC(F)(F)c1ccc(/C=C\c2cc3ccc(Cl)cc3nc2Cl)cc1	6.45	13.6	26.4	16.1	12.6	–
